Measurements reported in ChEMBL document CHEMBL3112561, “Small molecule disruptors of the glucokinase-glucokinase regulatory protein interaction: 2. Leveraging structure-based drug design to identify analogues with improved pharmacokinetic profiles” (J Med Chem, 2014).
pEC50, pIC50: −log10 of the molar value.

tested on: not listed separately; experiment: Intrinsic clearance in rat liver microsomes at 1 uM after 30 mins in presence of NADPH; type: ADME; conditions: read-out: CLH; call rule not given here

SMILES | microsomal CLint at 1 µM [µL/min/mg]
Nc1ccc(S(=O)(=O)N2CCN(c3ccc(C(O)(C(F)(F)F)C(F)(F)F)cc3)CC2)s1 | 128
O=S(=O)(c1cccs1)N1CCN(c2ccc(C(O)(C(F)(F)F)C(F)(F)F)cc2)CC1 | 150
Nc1ccc(S(=O)(=O)N2CCN(c3ccc(C(O)(C(F)(F)F)C(F)(F)F)cc3)CC2)cn1 | < 14
Nc1ccc(S(=O)(=O)N2CCN(c3ccc(C(O)(C(F)(F)F)C(F)(F)F)cc3)C(C#CC3CC3)C2)cn1 (racemic) | 61
C[C@@](O)(c1ccc(N2CCN(S(=O)(=O)c3cccs3)C[C@@H]2CN2[C@H]3COC[C@@H]2[C@H](O)C3)cc1)C(F)(F)F | 118
CC(O)(c1ccc(N2CCN(S(=O)(=O)c3cccs3)C[C@@H]2CN2CCC(F)(F)CC2)cc1)C(F)(F)F (mixture of isomers) | 349
C[C@@](O)(c1ccc(N2CCN(S(=O)(=O)c3cccs3)C[C@@H]2CN2[C@@H]3COC[C@H]2[C@@H](O)C3)cc1)C(F)(F)F | 155

tested on: Liver microsome; experiment: Drug metabolism in human liver microsomes assessed as cleavage of sufonamide; type: ADME; conditions: not given

SMILES | Drug metabolism
C[C@@](O)(c1ccc(N2CCN(S(=O)(=O)c3cccs3)C[C@@H]2CN2[C@H]3COC[C@@H]2[C@H](O)C3)cc1)C(F)(F)F | Active

molecular target: T1, Glucokinase regulatory protein (Homo sapiens, UniProt Q14397); experiment: Inhibition of fluorescein-labeled human GK interaction with biotin-labeled human GKRP incubated for 20 mins prior to addition of fluorescein-labeled GK measured after 2 to 4 hrs by Alpha Screen assay; conditions: not given
T1 sequence (Q14397 whole entry): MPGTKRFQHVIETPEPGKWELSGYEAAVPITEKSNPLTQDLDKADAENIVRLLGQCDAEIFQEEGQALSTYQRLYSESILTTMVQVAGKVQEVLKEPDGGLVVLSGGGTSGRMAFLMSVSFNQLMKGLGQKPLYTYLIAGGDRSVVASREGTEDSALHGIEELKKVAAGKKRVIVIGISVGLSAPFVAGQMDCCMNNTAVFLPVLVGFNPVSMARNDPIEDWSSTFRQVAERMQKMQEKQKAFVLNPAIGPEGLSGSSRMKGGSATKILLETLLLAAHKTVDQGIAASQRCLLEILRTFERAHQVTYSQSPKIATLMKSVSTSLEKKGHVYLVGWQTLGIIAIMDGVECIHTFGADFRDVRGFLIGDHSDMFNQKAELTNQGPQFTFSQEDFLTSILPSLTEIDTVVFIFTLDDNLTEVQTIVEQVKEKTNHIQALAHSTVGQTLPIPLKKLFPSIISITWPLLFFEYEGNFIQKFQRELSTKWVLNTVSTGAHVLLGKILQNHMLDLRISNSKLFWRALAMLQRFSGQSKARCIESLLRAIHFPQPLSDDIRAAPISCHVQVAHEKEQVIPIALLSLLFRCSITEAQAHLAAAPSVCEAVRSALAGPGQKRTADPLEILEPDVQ

SMILES | pIC50
Nc1ccc(S(=O)(=O)N2CCN(c3ccc(C(O)(C(F)(F)F)C(F)(F)F)cc3)CC2)s1 | 6.60
Nc1ccc(S(=O)(=O)N2CCN(c3ccc(C(O)(C(F)(F)F)C(F)(F)F)cc3)C(C#CC3CC3)C2)cn1 (racemic) | 6.11
C[C@@](O)(c1ccc(N2CCN(S(=O)(=O)c3cccs3)C[C@@H]2CN2[C@H]3COC[C@@H]2[C@H](O)C3)cc1)C(F)(F)F | 7.85
CC(O)(c1ccc(N2CCN(S(=O)(=O)c3cccs3)C[C@@H]2CN2CCC(F)(F)CC2)cc1)C(F)(F)F (mixture of isomers) | 6.36
C[C@@](O)(c1ccc(N2CCN(S(=O)(=O)c3cccs3)C[C@@H]2CN2[C@@H]3COC[C@H]2[C@@H](O)C3)cc1)C(F)(F)F | 7.60

tested on: Liver microsome; experiment: Drug metabolism in rat liver microsomes assessed as oxidative metabolite formation; type: ADME; conditions: not given

SMILES | Drug metabolism
Nc1ccc(S(=O)(=O)N2CCN(c3ccc(C(O)(C(F)(F)F)C(F)(F)F)cc3)CC2)cn1 | Not Active

tested on: not listed separately; experiment: Volume of distribution at steady state in rat at 2 mg/kg, iv; type: ADME, organism-based; design: dose 2 mg/kg, route intravenous; conditions: in vivo, read-out: Vdss
Summary of the method: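 Intravenous PK at 2 mg/kg in 100% DMSO; steady-state volume of distribution derived from plasma profile.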

SMILES | Vd [L/kg]
Nc1ccc(S(=O)(=O)N2CCN(c3ccc(C(O)(C(F)(F)F)C(F)(F)F)cc3)CC2)cn1 | 1.41

tested on: not listed separately; experiment: Clearance in rat at 2 mg/kg, iv; type: ADME, organism-based; design: dose 2 mg/kg, route intravenous; conditions: in vivo

SMILES | clearance [mL/min/kg]
Nc1ccc(S(=O)(=O)N2CCN(c3ccc(C(O)(C(F)(F)F)C(F)(F)F)cc3)CC2)cn1 | 2

molecular target: T2, Glucokinase regulatory protein (Mus musculus, UniProt Q91X44); experiment: Induction of GK translocation from nucleus to cytoplasm of mouse hepatocytes preincubated for 20 mins followed by glucose challenge measured after 40 mins by Hoechst 33342 staining-based assay; type: cell-based, Hepatocyte; conditions: not given
T2 sequence (Q91X44 whole entry): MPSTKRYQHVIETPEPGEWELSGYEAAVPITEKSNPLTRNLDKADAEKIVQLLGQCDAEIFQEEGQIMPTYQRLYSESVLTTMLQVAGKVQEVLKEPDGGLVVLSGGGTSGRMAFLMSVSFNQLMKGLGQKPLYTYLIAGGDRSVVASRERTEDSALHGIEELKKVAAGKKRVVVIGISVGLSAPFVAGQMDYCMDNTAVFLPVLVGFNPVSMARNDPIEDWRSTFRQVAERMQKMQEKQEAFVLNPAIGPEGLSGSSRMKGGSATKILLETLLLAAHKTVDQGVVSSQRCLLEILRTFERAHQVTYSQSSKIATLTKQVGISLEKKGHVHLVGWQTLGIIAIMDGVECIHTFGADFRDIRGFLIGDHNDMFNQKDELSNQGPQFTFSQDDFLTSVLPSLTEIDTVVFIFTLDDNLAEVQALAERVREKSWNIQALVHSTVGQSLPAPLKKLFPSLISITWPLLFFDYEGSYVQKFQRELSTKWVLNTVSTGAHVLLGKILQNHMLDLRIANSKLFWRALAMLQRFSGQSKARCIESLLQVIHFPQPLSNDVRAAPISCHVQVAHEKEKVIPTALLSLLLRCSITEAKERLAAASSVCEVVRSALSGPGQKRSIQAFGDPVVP

SMILES | pEC50
Nc1ccc(S(=O)(=O)N2CCN(c3ccc(C(O)(C(F)(F)F)C(F)(F)F)cc3)CC2)s1 | < 4.90
Nc1ccc(S(=O)(=O)N2CCN(c3ccc(C(O)(C(F)(F)F)C(F)(F)F)cc3)CC2)cn1 | < 4.90
Nc1ccc(S(=O)(=O)N2CCN(c3ccc(C(O)(C(F)(F)F)C(F)(F)F)cc3)C(C#CC3CC3)C2)cn1 (racemic) | < 4.90
C[C@@](O)(c1ccc(N2CCN(S(=O)(=O)c3cccs3)C[C@@H]2CN2[C@H]3COC[C@@H]2[C@H](O)C3)cc1)C(F)(F)F | 5.92
CC(O)(c1ccc(N2CCN(S(=O)(=O)c3cccs3)C[C@@H]2CN2CCC(F)(F)CC2)cc1)C(F)(F)F (mixture of isomers) | < 4.90
C[C@@](O)(c1ccc(N2CCN(S(=O)(=O)c3cccs3)C[C@@H]2CN2[C@@H]3COC[C@H]2[C@@H](O)C3)cc1)C(F)(F)F | 5.78

tested on: not listed separately; experiment: Oral bioavailability in rat at 10 mg/kg; type: ADME, organism-based; conditions: in vivo

SMILES | bioavailability [%]
Nc1ccc(S(=O)(=O)N2CCN(c3ccc(C(O)(C(F)(F)F)C(F)(F)F)cc3)CC2)cn1 | 71

tested on: not listed separately; experiment: Intrinsic clearance in human liver microsomes at 1 uM after 30 mins in presence of NADPH; type: ADME; conditions: read-out: CLH

SMILES | microsomal CLint at 1 µM [µL/min/mg]
Nc1ccc(S(=O)(=O)N2CCN(c3ccc(C(O)(C(F)(F)F)C(F)(F)F)cc3)CC2)cn1 | < 14
Nc1ccc(S(=O)(=O)N2CCN(c3ccc(C(O)(C(F)(F)F)C(F)(F)F)cc3)C(C#CC3CC3)C2)cn1 (racemic) | 52
C[C@@](O)(c1ccc(N2CCN(S(=O)(=O)c3cccs3)C[C@@H]2CN2[C@H]3COC[C@@H]2[C@H](O)C3)cc1)C(F)(F)F | 128
CC(O)(c1ccc(N2CCN(S(=O)(=O)c3cccs3)C[C@@H]2CN2CCC(F)(F)CC2)cc1)C(F)(F)F (mixture of isomers) | 280
C[C@@](O)(c1ccc(N2CCN(S(=O)(=O)c3cccs3)C[C@@H]2CN2[C@@H]3COC[C@H]2[C@@H](O)C3)cc1)C(F)(F)F | 99

tested on: Liver microsome; experiment: Drug metabolism in rat liver microsomes assessed as cleavage of sufonamide; type: ADME; conditions: not given

SMILES | Drug metabolism
C[C@@](O)(c1ccc(N2CCN(S(=O)(=O)c3cccs3)C[C@@H]2CN2[C@H]3COC[C@@H]2[C@H](O)C3)cc1)C(F)(F)F | Active

tested on: not listed separately; experiment: Mean residence time in rat at 10 mg/kg, po; type: ADME, organism-based; design: dose 10 mg/kg, route oral; conditions: in vivo
Summary of the method: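 Oral PK at 10 mg/kg in 1% Tween 80, 2% HPMC, 97% water, […]; mean residence time from plasma profile.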

SMILES | MRT [h]
Nc1ccc(S(=O)(=O)N2CCN(c3ccc(C(O)(C(F)(F)F)C(F)(F)F)cc3)CC2)cn1 | 8.4

tested on: Liver microsome; experiment: Drug metabolism in rat liver microsomes assessed as oxidation of thiophene ring; type: ADME; conditions: not given

SMILES | Drug metabolism
C[C@@](O)(c1ccc(N2CCN(S(=O)(=O)c3cccs3)C[C@@H]2CN2[C@H]3COC[C@@H]2[C@H](O)C3)cc1)C(F)(F)F | Active

tested on: Liver microsome; experiment: Drug metabolism in human liver microsomes assessed as oxidation of thiophene ring; type: ADME; conditions: not given

SMILES | Drug metabolism
C[C@@](O)(c1ccc(N2CCN(S(=O)(=O)c3cccs3)C[C@@H]2CN2[C@H]3COC[C@@H]2[C@H](O)C3)cc1)C(F)(F)F | Active
